Rows were chosen to be rich in hits. Some 2.7% of all compounds tested hit in one or more screens of this group.
V1aR counter: agonists of human V1a receptor, primary screen, counter-screen for OXTR agonist project, fluorescence, CHO-V1R cells; Fluo-8 calcium fluorescence, agonist mode; 0% DMSO, 100% 3 nM vasopressin; 0.25% of 320,000 active; activation, % at 3 µM; AID 2797, 2010;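 active = activation above the mean activation of all tested compounds plus 3 SD, per screening run, cut at about 20% in these data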;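 also: signal is peak over basal fluorescence ratio across a 100 second FLIPR read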
Target sequence (P37288 whole entry, looked up): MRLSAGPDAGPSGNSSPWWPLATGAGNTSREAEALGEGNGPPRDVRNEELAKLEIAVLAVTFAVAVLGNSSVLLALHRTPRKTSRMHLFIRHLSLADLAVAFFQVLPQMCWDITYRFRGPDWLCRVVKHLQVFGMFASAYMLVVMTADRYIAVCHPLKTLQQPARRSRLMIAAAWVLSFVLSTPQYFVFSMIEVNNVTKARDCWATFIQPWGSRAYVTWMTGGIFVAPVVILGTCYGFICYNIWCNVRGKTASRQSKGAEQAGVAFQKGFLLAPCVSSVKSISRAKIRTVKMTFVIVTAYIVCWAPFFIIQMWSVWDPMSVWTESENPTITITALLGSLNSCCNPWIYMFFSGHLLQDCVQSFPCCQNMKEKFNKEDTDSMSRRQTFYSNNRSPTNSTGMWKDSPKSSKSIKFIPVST
CHO parental Ca: ATP-evoked calcium signal inhibitors, parental CHO, primary screen, counter-screen for OX1R antagonist project, cell-based, fluorescence, Fluo-8 calcium dye | inhibition, % at 5.6 µM | 0.63% of 330,000 active | parental CHO-K1, ATP-induced calcium, Fluo-8 fluorescence;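 active = inhibition above that plate's mean sample inhibition plus 3 SD, cut at about 26% in these data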
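Material – parental CHO cells · Reagent – ATP stimulus · Compound – single nominal dose of 5.6 µM per compound · Detection – Fluo-8 fluorescence · Read-out basis – percent inhibition of calcium signal · Controls – ATP-challenged DMSO wells low, unchallenged DMSO wells high · Repeats – no replicates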
OX1R antag-1: OX1R (HCRTR1) antagonists, primary screen, fluorescence, CHO/OX1R cells, Fluo-8 calcium, orexin A | inhibition, % at 5 µM | AID 434989, 2010 | Fluo-8 calcium fluorescence | 0.43% of 330,000 active;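 active = inhibition above its plate's threshold, mean inhibition of all tested compounds on the plate plus 3 SD, cut at about 37% in these data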
OXTR potentiate: human OXTR potentiators, primary screen, fluorescence, CHO-OTR cells, Fluo-8 calcium. activation, % at 3 µM. Oxytocin receptor (Homo sapiens), P30559. Fluo-8 calcium fluorescence, potentiator mode; 0% = oxytocin EC15, 100% = EC100. 0.061% of 320,000 active;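 active = activation above that plate's cutoff, the mean activation of tested compounds plus 3 SD, cut at about 6.6% in these data, passing the limit was not always enough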
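Replication – single well per compound, singlicate · Assay system – CHO cell line stably expressing human OTR · Timing – 6 min pre-incubation, 100 s read · Measure – normalized max/min fluorescence ratio, % activation · Doses – 3.0 µM, one dose · Detection – Fluo-8 calcium dye fluorescence · Probe or stimulus – oxytocin near EC15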
OXTR ag: human OXTR agonists, primary screen, fluorescence, CHO-OTR cells, Fluo-8 calcium. Fluo-8 calcium fluorescence; normalized: DMSO 0%, oxytocin 100%. activation, % at 3 µM. 0.32% of 320,000 active;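 active = activation above the mean of all tested compounds plus 3 SD, cutoff set per screening run, cut at about 20% in these data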;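 also: peak over basal fluorescence ratio from a 100 s FLIPR kinetic read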
OX1R antag-2: antagonists of human orexin 1 receptor (OX1R); Orexin/Hypocretin receptor type 1 (Homo sapiens), O43613; AID 485270, 2010; inhibition, % at 6.6 µM; OX1R-expressing cells, FRET antagonist read-out; 1.8% of 330,000 active; in the data active = inhibition mostly above about 38%, no sharp cut-off; inactive = mostly below about 40%
OX1R HTRF conf: OX1R (HCRTR1) antagonists, confirmation, cell-based, HTRF; OX1R-expressing cells, HTRF antagonist assay; 49% of 1,800 active; inhibition, % at 6.6 µM; AID 492964, 2010; shares compounds with OX1R antag-2; in the data active = inhibition above about 55%;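 also: CHO cells expressing OX1R stimulated with orexin A at about EC80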
CHO-K1 HTRF cnt: signal inhibition in parental CHO-K1 cells, counter-screen for OX1R antagonist project, cell-based, HTRF; shares compounds with OX1R antag-2; inhibition, % at 6.6 µM; 48% of 1,800 active; AID 493232, 2011; HTRF counterscreen; in the data active = inhibition above about 17%
Large screens that a line does not name were inactive (follow-up assays come after a bar, where shown).

COC(=O)c1ccccc1COn1c(=O)c[n+]([O-])c2ccccc21	OX1R antag-2 84.7 | OX1R HTRF conf inactive | CHO-K1 HTRF cnt 29.4
COc1ccc(-c2cc(=O)c3ccccc3s2)cc1	OX1R antag-2 83 | OX1R HTRF conf 85 | CHO-K1 HTRF cnt inactive
Cn1nc(OC(=O)Nc2ccc(F)cc2)cc1C(F)(F)F	none
CC(O)CN=c1cc(-c2ccccc2)oc2ccc(Cl)cc12 (configuration not stated)	none
O=C(O)CCC(C(=O)O)n1c(O)c(C2=c3ccccc3=NC2=O)sc1=S (configuration not stated)	OX1R antag-2 149.9 | OX1R HTRF conf 68.1 | CHO-K1 HTRF cnt 105.2
COC(=O)[C@H](CC(C)C)NC(=O)c1cc2c(cn1)[nH]c1ccccc12	none
O=C1OCCC1Sc1nc2ccccc2c(=O)n1Cc1ccccc1 (configuration not stated)	none
CN(C)c1ccc(N=Nc2ccccc2C(=O)OCC(=O)NCC2CCCCC2)cc1	none
CC1=CC(=NOC(=O)/C=C/c2ccccc2)C=C(C)C1=O	OX1R antag-2 82.3 | OX1R HTRF conf inactive | CHO-K1 HTRF cnt inactive
CCN(C(=O)COC(=O)/C=C/c1cnc2ccccc2n1)C1CCS(=O)(=O)C1 (configuration not stated)	OX1R antag-2 82 | OX1R HTRF conf inactive | CHO-K1 HTRF cnt 46
COc1ccc(NC(=O)CSc2nnc3ccc(-c4ccncc4)nn23)cc1	none
COc1cc(/C=N/NC(=O)c2ccncc2)ccc1OC(=O)c1cc(OC)c(OC)c(OC)c1	none
COc1cc2c(=O)n(CCC(=O)NCC3CCCO3)c(=O)n(CC(=O)c3ccc(Cl)cc3)c2cc1OC (configuration not stated)	OX1R antag-2 93 | OX1R HTRF conf inactive | CHO-K1 HTRF cnt inactive
Cc1cccc(NC(=O)c2ccc([N+](=O)[O-])o2)n1	OX1R antag-2 96.8 | OX1R HTRF conf inactive | CHO-K1 HTRF cnt 63.9
O=C(O)CN1C(=O)/C(=C\c2cn(CC(=O)N3CCOCC3)c3ccccc23)SC1=S	OX1R antag-2 100.0 | OX1R HTRF conf inactive | CHO-K1 HTRF cnt 48.9
COc1cccc(CNC(=O)Cc2ccc(OC)c(S(=O)(=O)N3CCOCC3)c2)c1	none
Cc1c(NC(=O)c2cccc(NC(=O)COc3cccc(Br)c3)c2)c(=O)n(-c2ccccc2)n1C	none
C=CCNC(=O)c1ccc2c(c1)S(=O)(=O)c1ccccc1C2=O	OX1R antag-2 125.6 | OX1R HTRF conf 58.3 | CHO-K1 HTRF cnt 57.9
CCN1C(=O)/C(=C/N(C(C)=O)c2ccccc2)N(c2ccccc2)C1=S	OX1R antag-2 82 | OX1R HTRF conf inactive | CHO-K1 HTRF cnt inactive
O=C(NC1(C(=O)NC2CCCCC2)CCCCC1)c1ccccn1	none
CCOC(=O)c1c(C)[nH]c(C)c1S(=O)(=O)NCc1ccc(OCC)cc1	none
Cn1c(SCC(=O)N/N=C/c2ccc([N+](=O)[O-])s2)nnc1-c1ccccc1	OX1R antag-2 86.7 | OX1R HTRF conf inactive | CHO-K1 HTRF cnt 51.8
Cc1nc2c(C(=O)Nc3ccc(N4CCCC(O)C4)cc3)snc2c(=O)[nH]1 (configuration not stated)	OX1R antag-2 95 | OX1R HTRF conf inactive | CHO-K1 HTRF cnt 59
N/C(=N/S(=O)(=O)c1ccccc1)c1cccc([N+](=O)[O-])c1	OX1R antag-2 89.6 | OX1R HTRF conf inactive | CHO-K1 HTRF cnt 20.7
CCc1noc(C)c1C(=O)NNC(=O)c1ccccc1Cl	none
CC1CCCC(C)N1CCCNC(=O)c1csc2c1CCCCC2 (configuration not stated)	none
COc1cccc(-c2nn(C)c3sc(C(=O)N4CCN(c5ccccn5)CC4)cc23)c1	OX1R antag-2 78 | OX1R HTRF conf inactive | CHO-K1 HTRF cnt inactive
COc1ccc(NC(=O)Nc2ccc3c(c2)N(C)C(=O)CS3)cc1OC	none
Cc1cccn2c(=O)c3cc(C(=O)NC4CCCC4)c(=N)n(CCc4ccccc4)c3nc12	none
CCCN(C(=O)c1ccccc1Cc1ccccc1)C1CCS(=O)(=O)C1 (configuration not stated)	none
CNC(=O)c1cc2c(=O)n3cc(C)ccc3nc2n(C(C)C)c1=N	OX1R antag-2 144.9 | OX1R HTRF conf inactive | CHO-K1 HTRF cnt 71.0
Cn1cnnc1SCc1ccc(C(=O)N=Nc2c(O)n(Cc3ccc(Cl)cc3)c3ccccc23)cc1	none
O=C(NCCOc1ccccc1)c1ccccc1Cl	none
CN(C)CC(O)COc1cccc(OCC(O)CN(C)C)c1 (configuration not stated)	none
CCOC(=O)c1c(C)oc2c1c1c(c3ccccc32)OCN(Cc2ccccn2)C1	OX1R antag-2 84 | OX1R HTRF conf inactive | CHO-K1 HTRF cnt inactive
O=c1[nH]cnc2nc(-c3ccccc3)c(-c3ccccc3)nc12	OX1R antag-2 128.9 | OX1R HTRF conf inactive | CHO-K1 HTRF cnt 23.1
CCOc1cccc(C2C(C(=O)c3ccc(C)o3)=C(O)C(=O)N2Cc2ccncc2)c1 (configuration not stated)	none
O=C(CN1C(=O)c2cccnc2Oc2ccc(Cl)cc21)NCCCc1ccccc1	none
CCNC(=O)c1ccc2c(c1)S(=O)(=O)c1ccccc1C2=O	OX1R antag-2 188.9 | OX1R HTRF conf inactive | CHO-K1 HTRF cnt 66.9
O=c1c[n+]([O-])c2ccccc2n1OCc1ccccn1	OX1R antag-2 128.6 | OX1R HTRF conf inactive | CHO-K1 HTRF cnt 54.8
CC(=O)N(C(C)=O)N1C(=O)c2cccc3c(N4CCOCC4)ccc(c23)C1=O	OX1R antag-2 118.5 | OX1R HTRF conf inactive | CHO-K1 HTRF cnt 39.7
O=C(NCc1ccc(OC(F)(F)F)cc1)c1cccc2c1C(=O)c1ccc(N3CCCC3)cc1S2(=O)=O	none
C/C=N/NC(=O)c1cc(Br)ccc1O	OX1R antag-2 77.1 | OX1R HTRF conf inactive | CHO-K1 HTRF cnt inactive
O=C(O)CCCCCNS(=O)(=O)c1cccc2c1C(=O)c1ccccc1C2=O	OX1R antag-2 137.9 | OX1R HTRF conf 54.8 | CHO-K1 HTRF cnt 86.1
O=C(/C=C/c1ccc(Cl)cc1)N1CCOCC1	none
COc1ccc(S(=O)(=O)Nc2ccc(-n3cnnn3)cc2)cc1[N+](=O)[O-]	none
CC1CN(c2ccc([N+](=O)[O-])nc2)CC(C)O1 (configuration not stated)	OX1R antag-2 82 | OX1R HTRF conf inactive | CHO-K1 HTRF cnt 47

Screens deposited in PubChem by The Scripps Research Institute Molecular Screening Center.
